biological target: D(3) dopamine receptor (Homo sapiens, UniProt P35462); test: Displacement of [3H]spiperone from human dopamine D3 receptor transfected in CHO cells after 1 hr by scintillation counting analysis; format: cell-based; settings: not given
Sequence (P35462 whole entry): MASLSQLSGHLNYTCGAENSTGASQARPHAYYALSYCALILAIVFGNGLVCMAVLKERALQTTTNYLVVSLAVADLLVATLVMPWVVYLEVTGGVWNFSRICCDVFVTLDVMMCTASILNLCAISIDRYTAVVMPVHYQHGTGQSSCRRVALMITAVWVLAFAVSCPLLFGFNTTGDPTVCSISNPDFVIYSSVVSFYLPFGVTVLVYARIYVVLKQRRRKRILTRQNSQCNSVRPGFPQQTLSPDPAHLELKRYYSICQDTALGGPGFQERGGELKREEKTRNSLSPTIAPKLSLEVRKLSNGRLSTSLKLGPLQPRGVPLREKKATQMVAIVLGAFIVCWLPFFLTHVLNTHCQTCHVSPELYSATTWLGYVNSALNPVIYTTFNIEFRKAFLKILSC

| Ki | SMILES |
| --- | --- |
| 1.2 nM | CCCCn1cc(CCCOc2ccc(C(=O)NCCCCN(CCC)[C@@H]3CCc4c(O)cccc4C3)cc2OC)nn1 |
| 0.63 nM | C#CC1=CC[C@@H](N(CCC)CCCCNC(=O)c2ccc(OCCCc3cn(CCCC)nn3)c(OC)c2)CO1 |

biological target: T1, D(2) dopamine receptor (Homo sapiens, UniProt P14416); test: Intrinsic activity at human dopamine D2S receptor expressed in HEK293 cells co-transfected with Galphai2 assessed as [35S]GTPgammaS binding after 30 mins by [35S]GTPgammaS incorporation assay; format: functional, cell-based; settings: not given
T1 sequence (P14416 whole entry): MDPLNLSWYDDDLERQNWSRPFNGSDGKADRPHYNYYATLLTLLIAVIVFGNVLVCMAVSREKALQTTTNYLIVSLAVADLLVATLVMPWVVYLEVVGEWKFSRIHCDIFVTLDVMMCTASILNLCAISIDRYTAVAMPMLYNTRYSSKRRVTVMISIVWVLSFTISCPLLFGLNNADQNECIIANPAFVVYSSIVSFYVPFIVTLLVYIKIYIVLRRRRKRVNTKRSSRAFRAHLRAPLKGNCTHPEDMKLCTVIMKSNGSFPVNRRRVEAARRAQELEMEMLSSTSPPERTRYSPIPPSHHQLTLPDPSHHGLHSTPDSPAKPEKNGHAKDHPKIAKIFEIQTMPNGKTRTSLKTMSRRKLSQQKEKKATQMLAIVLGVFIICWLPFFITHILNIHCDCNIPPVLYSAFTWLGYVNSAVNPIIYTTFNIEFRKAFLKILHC

| EC50 | SMILES |
| --- | --- |
| 660 nM | C#CC1=CC[C@@H](N(CCC)CCCCNC(=O)c2ccc(OCCCc3cn(CCCC)nn3)c(OC)c2)CO1 |

biological target: not listed separately; test: Displacement of [3H]prazosin from poricne cerebral cortex alpha1 adrenergic receptor by scintillation counting analysis; format: tissue-based, Sus scrofa; settings: not given

| Ki | SMILES |
| --- | --- |
| 480 nM | CCCCn1cc(CCCOc2ccc(C(=O)NCCCCN(CCC)[C@@H]3CCc4c(O)cccc4C3)cc2OC)nn1 |
| 1000 nM | C#CC1=CC[C@@H](N(CCC)CCCCNC(=O)c2ccc(OCCCc3cn(CCCC)nn3)c(OC)c2)CO1 |

biological target: T1, D(2) dopamine receptor; test: Intrinsic activity at human dopamine D2S receptor expressed in HEK293 cells co-transfected with Galphai2 assessed as [35S]GTPgammaS binding after 30 mins by [35S]GTPgammaS incorporation assay relative to quinpirole; format: functional, cell-based; settings: in the assay text read “after 75 mins” for “after 30 mins”
Procedure, shortened: (§1)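 Membranes from HEK293 cells cotransfected with D2L or D2S and PTX-insensitive Gαi2; 30 μg/mL protein, 10 μM GDP and compounds preincubated 30 min at 37 °C, then 0.10 nM [35S]GTPγS added for 75 min at 37 °C; filtration.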

| Emax | SMILES |
| --- | --- |
| < 5% | CCCCn1cc(CCCOc2ccc(C(=O)NCCCCN(CCC)[C@@H]3CCc4c(O)cccc4C3)cc2OC)nn1 |
| 94% | C#CC1=CC[C@@H](N(CCC)CCCCNC(=O)c2ccc(OCCCc3cn(CCCC)nn3)c(OC)c2)CO1 |

biological target: T1, D(2) dopamine receptor; test: Intrinsic activity at human dopamine D2L receptor expressed in HEK293 cells co-transfected with Galphai2 assessed as [35S]GTPgammaS binding after 30 mins by [35S]GTPgammaS incorporation assay relative to quinpirole; format: functional, cell-based; settings: in the assay text read “after 75 mins” for “after 30 mins”; procedure, shortened: as §1

| Emax | SMILES |
| --- | --- |
| < 5% | CCCCn1cc(CCCOc2ccc(C(=O)NCCCCN(CCC)[C@@H]3CCc4c(O)cccc4C3)cc2OC)nn1 |
| 61% | C#CC1=CC[C@@H](N(CCC)CCCCNC(=O)c2ccc(OCCCc3cn(CCCC)nn3)c(OC)c2)CO1 |

biological target: T2, D(4) dopamine receptor (Homo sapiens, UniProt P21917); test: Displacement of [3H]spiperone from human dopamine D4.4 receptor transfected in CHO cells after 1 hr by scintillation counting analysis; format: cell-based; settings: not given
T2 sequence (P21917 whole entry): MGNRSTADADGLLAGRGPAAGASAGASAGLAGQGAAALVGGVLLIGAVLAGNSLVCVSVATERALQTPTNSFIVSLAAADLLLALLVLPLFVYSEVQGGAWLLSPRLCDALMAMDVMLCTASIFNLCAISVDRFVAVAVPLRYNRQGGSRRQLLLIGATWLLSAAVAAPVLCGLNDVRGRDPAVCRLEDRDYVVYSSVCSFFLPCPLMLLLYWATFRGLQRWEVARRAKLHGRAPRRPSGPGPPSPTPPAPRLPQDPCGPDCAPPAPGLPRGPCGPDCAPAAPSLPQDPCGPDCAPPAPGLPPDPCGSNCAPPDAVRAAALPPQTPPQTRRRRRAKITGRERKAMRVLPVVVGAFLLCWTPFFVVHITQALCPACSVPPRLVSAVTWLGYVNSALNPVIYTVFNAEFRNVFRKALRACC

| Ki | SMILES |
| --- | --- |
| 290 nM | CCCCn1cc(CCCOc2ccc(C(=O)NCCCCN(CCC)[C@@H]3CCc4c(O)cccc4C3)cc2OC)nn1 |
| 30 nM | C#CC1=CC[C@@H](N(CCC)CCCCNC(=O)c2ccc(OCCCc3cn(CCCC)nn3)c(OC)c2)CO1 |

biological target: T1, D(2) dopamine receptor; test: Displacement of [3H]spiperone from human dopamine D2S receptor transfected in CHO cells after 1 hr by scintillation counting analysis; format: cell-based; settings: not given

| Ki | SMILES |
| --- | --- |
| 30 nM | CCCCn1cc(CCCOc2ccc(C(=O)NCCCCN(CCC)[C@@H]3CCc4c(O)cccc4C3)cc2OC)nn1 |
| 2.9 nM | C#CC1=CC[C@@H](N(CCC)CCCCNC(=O)c2ccc(OCCCc3cn(CCCC)nn3)c(OC)c2)CO1 |

biological target: D(1B) dopamine receptor (Homo sapiens, UniProt P21918); test: Displacement of [3H]SCH23390 from human dopamine D5 receptor transfected in HEK293 cells after 1 hr by scintillation counting analysis; format: cell-based; settings: not given
Sequence (P21918 whole entry): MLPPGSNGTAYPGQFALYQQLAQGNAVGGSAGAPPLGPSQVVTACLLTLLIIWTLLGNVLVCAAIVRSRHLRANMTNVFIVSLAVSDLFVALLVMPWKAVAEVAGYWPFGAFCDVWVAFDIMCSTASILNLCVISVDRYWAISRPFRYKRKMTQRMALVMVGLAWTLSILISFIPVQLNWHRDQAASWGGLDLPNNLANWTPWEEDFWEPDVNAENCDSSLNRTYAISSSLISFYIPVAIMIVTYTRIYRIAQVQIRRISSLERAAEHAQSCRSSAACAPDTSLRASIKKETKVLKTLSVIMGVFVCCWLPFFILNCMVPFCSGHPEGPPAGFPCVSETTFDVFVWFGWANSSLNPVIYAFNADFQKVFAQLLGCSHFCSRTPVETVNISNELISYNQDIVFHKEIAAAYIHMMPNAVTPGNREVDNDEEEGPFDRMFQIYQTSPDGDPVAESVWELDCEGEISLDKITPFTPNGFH

| Ki | SMILES |
| --- | --- |
| 21000 nM | CCCCn1cc(CCCOc2ccc(C(=O)NCCCCN(CCC)[C@@H]3CCc4c(O)cccc4C3)cc2OC)nn1 |
| 24000 nM | C#CC1=CC[C@@H](N(CCC)CCCCNC(=O)c2ccc(OCCCc3cn(CCCC)nn3)c(OC)c2)CO1 |

biological target: T1, D(2) dopamine receptor; test: Intrinsic activity at human dopamine D2L receptor expressed in HEK293 cells co-transfected with Galpha0i assessed as [35S]GTPgammaS binding after 30 mins by [35S]GTPgammaS incorporation assay; format: functional, cell-based; settings: not given

| EC50 | SMILES |
| --- | --- |
| 530 nM | CCCCn1cc(CCCOc2ccc(C(=O)NCCCCN(CCC)[C@@H]3CCc4c(O)cccc4C3)cc2OC)nn1 |
| 52 nM | C#CC1=CC[C@@H](N(CCC)CCCCNC(=O)c2ccc(OCCCc3cn(CCCC)nn3)c(OC)c2)CO1 |

biological target: T1, D(2) dopamine receptor; test: Intrinsic activity at human dopamine D2S receptor expressed in HEK293 cells co-transfected with Galpha0i assessed as [35S]GTPgammaS binding after 30 mins by [35S]GTPgammaS incorporation assay; format: functional, cell-based; settings: not given

| EC50 | SMILES |
| --- | --- |
| 830 nM | CCCCn1cc(CCCOc2ccc(C(=O)NCCCCN(CCC)[C@@H]3CCc4c(O)cccc4C3)cc2OC)nn1 |
| 110 nM | C#CC1=CC[C@@H](N(CCC)CCCCNC(=O)c2ccc(OCCCc3cn(CCCC)nn3)c(OC)c2)CO1 |

biological target: D(1A) dopamine receptor (Homo sapiens, UniProt P21728); test: Displacement of [3H]SCH23390 from human dopamine D1 receptor transfected in HEK293 cells after 1 hr by scintillation counting analysis; format: cell-based; settings: not given
Sequence (P21728 whole entry): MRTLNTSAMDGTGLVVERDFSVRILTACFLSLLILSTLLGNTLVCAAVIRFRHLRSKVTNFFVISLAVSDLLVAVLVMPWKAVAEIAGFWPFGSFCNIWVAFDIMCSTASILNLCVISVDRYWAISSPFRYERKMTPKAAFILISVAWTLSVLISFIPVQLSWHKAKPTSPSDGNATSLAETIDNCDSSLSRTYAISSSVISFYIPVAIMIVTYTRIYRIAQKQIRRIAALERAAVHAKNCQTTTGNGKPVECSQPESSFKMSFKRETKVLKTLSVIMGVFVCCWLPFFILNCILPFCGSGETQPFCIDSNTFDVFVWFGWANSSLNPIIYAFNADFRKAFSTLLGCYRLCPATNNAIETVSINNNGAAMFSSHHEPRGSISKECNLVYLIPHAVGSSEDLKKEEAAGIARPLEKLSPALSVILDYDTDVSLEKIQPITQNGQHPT

| Ki | SMILES |
| --- | --- |
| 23000 nM | CCCCn1cc(CCCOc2ccc(C(=O)NCCCCN(CCC)[C@@H]3CCc4c(O)cccc4C3)cc2OC)nn1 |
| 2600 nM | C#CC1=CC[C@@H](N(CCC)CCCCNC(=O)c2ccc(OCCCc3cn(CCCC)nn3)c(OC)c2)CO1 |

biological target: T1, D(2) dopamine receptor; test: Intrinsic activity at human dopamine D2S receptor expressed in HEK293 cells co-transfected with Galpha0i assessed as [35S]GTPgammaS binding after 30 mins by [35S]GTPgammaS incorporation assay relative to quinpirole; format: functional, cell-based; settings: not given
Procedure, shortened: (§2)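 HEK293 membranes cotransfected with D2L or D2S plus PTX-insensitive Gαo1; 30 μg/mL protein with compounds and 10 μM GDP preincubated 30 min, 37 °C; then 0.10 nM [35S]GTPγS for 30 min, 37 °C; GF/B filtration.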

| Emax | SMILES |
| --- | --- |
| 27% | CCCCn1cc(CCCOc2ccc(C(=O)NCCCCN(CCC)[C@@H]3CCc4c(O)cccc4C3)cc2OC)nn1 |
| 92% | C#CC1=CC[C@@H](N(CCC)CCCCNC(=O)c2ccc(OCCCc3cn(CCCC)nn3)c(OC)c2)CO1 |

biological target: not listed separately; test: Displacement of [3H]WAY100635 from poricne cerebral cortex 5-HT1A receptor by scintillation counting analysis; format: tissue-based, Sus scrofa; settings: not given

| Ki | SMILES |
| --- | --- |
| 200 nM | CCCCn1cc(CCCOc2ccc(C(=O)NCCCCN(CCC)[C@@H]3CCc4c(O)cccc4C3)cc2OC)nn1 |
| 130 nM | C#CC1=CC[C@@H](N(CCC)CCCCNC(=O)c2ccc(OCCCc3cn(CCCC)nn3)c(OC)c2)CO1 |

biological target: T1, D(2) dopamine receptor; test: Intrinsic activity at human dopamine D2L receptor expressed in HEK293 cells co-transfected with Galphai2 assessed as [35S]GTPgammaS binding after 30 mins by [35S]GTPgammaS incorporation assay; format: functional, cell-based; settings: not given

| EC50 | SMILES |
| --- | --- |
| 28 nM | C#CC1=CC[C@@H](N(CCC)CCCCNC(=O)c2ccc(OCCCc3cn(CCCC)nn3)c(OC)c2)CO1 |

biological target: T1, D(2) dopamine receptor; test: Agonist activity at ARMS2-PK2-tagged human dopamine D2S receptor expressed in HEK293 cells co-expressing (EA)-tagged beta arrestin fusion protein assessed as recruitment of beta-arrestin-2 after 5 hrs by chemiluminescence assay relative to quinpirole; format: cell-based; settings: not given
Procedure, shortened: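 Transient transfection of D2S (ProLink-tagged) into HEK293 cells stably expressing EA-tagged β-arrestin-2; 5000 cells seeded, 24 h.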

| Emax | SMILES |
| --- | --- |
| 56% | CCCCn1cc(CCCOc2ccc(C(=O)NCCCCN(CCC)[C@@H]3CCc4c(O)cccc4C3)cc2OC)nn1 |
| 88% | C#CC1=CC[C@@H](N(CCC)CCCCNC(=O)c2ccc(OCCCc3cn(CCCC)nn3)c(OC)c2)CO1 |

biological target: T1, D(2) dopamine receptor; test: Displacement of [3H]spiperone from human dopamine D2L receptor transfected in CHO cells after 1 hr by scintillation counting analysis; format: cell-based; settings: not given

| Ki | SMILES |
| --- | --- |
| 18 nM | CCCCn1cc(CCCOc2ccc(C(=O)NCCCCN(CCC)[C@@H]3CCc4c(O)cccc4C3)cc2OC)nn1 |
| 1.6 nM | C#CC1=CC[C@@H](N(CCC)CCCCNC(=O)c2ccc(OCCCc3cn(CCCC)nn3)c(OC)c2)CO1 |

biological target: T1, D(2) dopamine receptor; test: Intrinsic activity at human dopamine D2L receptor expressed in HEK293 cells co-transfected with Galpha0i assessed as [35S]GTPgammaS binding after 30 mins by [35S]GTPgammaS incorporation assay relative to quinpirole; format: functional, cell-based; settings: not given; procedure, shortened: as §2

| Emax | SMILES |
| --- | --- |
| 36% | CCCCn1cc(CCCOc2ccc(C(=O)NCCCCN(CCC)[C@@H]3CCc4c(O)cccc4C3)cc2OC)nn1 |
| 99% | C#CC1=CC[C@@H](N(CCC)CCCCNC(=O)c2ccc(OCCCc3cn(CCCC)nn3)c(OC)c2)CO1 |

biological target: T1, D(2) dopamine receptor; test: Agonist activity at ARMS2-PK2-tagged human dopamine D2S receptor expressed in HEK293 cells co-expressing (EA)-tagged beta arrestin fusion protein assessed as recruitment of beta-arrestin-2 after 5 hrs by chemiluminescence assay; format: cell-based; settings: not given

| EC50 | SMILES |
| --- | --- |
| 30 nM | CCCCn1cc(CCCOc2ccc(C(=O)NCCCCN(CCC)[C@@H]3CCc4c(O)cccc4C3)cc2OC)nn1 |
| 380 nM | C#CC1=CC[C@@H](N(CCC)CCCCNC(=O)c2ccc(OCCCc3cn(CCCC)nn3)c(OC)c2)CO1 |

biological target: 5-hydroxytryptamine receptor 2A (Homo sapiens, UniProt P28223); test: Displacement of [3H]ketanserin from human 5-HT2A receptor transfected in HEK293 cells by scintillation counting analysis; format: cell-based; settings: not given
Sequence (P28223 whole entry): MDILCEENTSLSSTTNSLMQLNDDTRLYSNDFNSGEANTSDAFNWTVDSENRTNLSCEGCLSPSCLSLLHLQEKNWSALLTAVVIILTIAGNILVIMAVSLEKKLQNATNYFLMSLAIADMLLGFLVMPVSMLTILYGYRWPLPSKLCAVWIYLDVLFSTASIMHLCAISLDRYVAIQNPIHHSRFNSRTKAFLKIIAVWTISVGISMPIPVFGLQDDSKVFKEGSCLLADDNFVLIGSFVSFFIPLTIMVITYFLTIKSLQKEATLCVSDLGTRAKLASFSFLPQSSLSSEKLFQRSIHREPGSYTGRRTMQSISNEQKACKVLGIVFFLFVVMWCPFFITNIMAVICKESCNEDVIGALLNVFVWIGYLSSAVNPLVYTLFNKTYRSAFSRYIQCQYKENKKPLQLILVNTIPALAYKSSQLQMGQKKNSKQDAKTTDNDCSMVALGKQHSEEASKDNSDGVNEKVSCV

| Ki | SMILES |
| --- | --- |
| 1000 nM | CCCCn1cc(CCCOc2ccc(C(=O)NCCCCN(CCC)[C@@H]3CCc4c(O)cccc4C3)cc2OC)nn1 |
| 8000 nM | C#CC1=CC[C@@H](N(CCC)CCCCNC(=O)c2ccc(OCCCc3cn(CCCC)nn3)c(OC)c2)CO1 |
